≈ marks a conversion by molar mass, not a printed value. Calls of active or inactive are those of the source. The calls are words filed in the database; no cut-off is given here.
Experiments:
THP-1 = test: Cytotoxicity against human THP1 cells; format: cell-based
[1] = tested on: Mycobacterium tuberculosis; test: Antimycobacterial activity against Mycobacterium tuberculosis H37Rv ATCC 27294 after 14 days by microscopy; format: functional; conditions: H37Rv ATCC 27294, 336 h
In short: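 2-fold serial dilutions of compounds (from DMSO stocks), 50 to 0.195 µM final, in 7H9 broth with 0.05% Tween 80, 0.2% glycerol and ADS. Inoculum is a culture grown to A600 0.2 and diluted 1:1000. Incubated at 37 C for 14 days. MIC99 (99% growth inhibition) read macroscopically with an inverted plate reader. Done in triplicate.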

[2] = tested on: Mycobacterium tuberculosis; test: Antimycobacterial activity against Mycobacterium tuberculosis H37Rv ATCC 27294 infected in Balb/c mouse assessed as reduction in bacterial load in lung at 100 mg/kg, po qd administered five days in a week starting 2 weeks post challenge measured after 6 weeks relative to untreated control; format: functional
In short: (§1)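 Balb/c mice of either sex (25-30 g) infected by aerosol in an inhalation chamber, about 1000 bacilli/lung. Oral gavage once daily, 5 days/week, starting 2 weeks post-infection. DMSO and untreated groups as controls. N = 5/group, killed at 3, 6 and 10 weeks of therapy. Lung or spleen homogenates in saline plated in duplicate on 7H11 agar, 37 C for 3–4 weeks. Read-out is log10 CFU/organ.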

[3] = tested on: Mycobacterium tuberculosis; test: Antimycobacterial activity against Mycobacterium tuberculosis H37Rv ATCC 27294 infected in Balb/c mouse assessed as reduction in bacterial load in lung at 100 mg/kg, po qd administered five days in a week starting 2 weeks post challenge measured after 10 weeks relative to untreated control; format: functional; in short: as §1
[4] = tested on: Mycobacterium tuberculosis; test: Antimycobacterial activity against Mycobacterium tuberculosis H37Rv ATCC 27294 infected in Balb/c mouse assessed as reduction in bacterial load in spleen at 100 mg/kg, po qd administered five days in a week starting 2 weeks post challenge measured after 6 weeks relative to untreated control; format: functional; in short: as §1
[5] = tested on: Mycobacterium tuberculosis; test: Antimycobacterial activity against Mycobacterium tuberculosis H37Rv ATCC 27294 infected in Balb/c mouse assessed as reduction in bacterial load in lung at 100 mg/kg, po qd administered five days in a week starting 2 weeks post challenge measured after 3 weeks relative to untreated control; format: functional; in short: as §1
[6] = tested on: Mycobacterium tuberculosis; test: Antimycobacterial activity against Mycobacterium tuberculosis H37Rv ATCC 27294 infected in Balb/c mouse assessed as reduction in bacterial load in spleen at 100 mg/kg, po qd administered five days in a week starting 2 weeks post challenge measured after 10 weeks relative to untreated control; format: functional; in short: as §1
[7] = tested on: Mycobacterium tuberculosis; test: Antimycobacterial activity against Mycobacterium tuberculosis H37Rv ATCC 27294 infected in Balb/c mouse assessed as reduction in bacterial load in spleen at 100 mg/kg, po qd administered five days in a week starting 2 weeks post challenge measured after 3 weeks relative to untreated control; format: functional; in short: as §1
[8] = tested on: Mycobacterium tuberculosis; test: Antimycobacterial activity against Mycobacterium tuberculosis H37Rv ATCC 27294 infected in Balb/c mouse assessed as reduction in bacterial load in lung at 100 mg/kg, po qd administered five days in a week starting 2 weeks post challenge measured after 6 weeks relative to DMSO-treated control; format: functional; in short: as §1
[9] = tested on: Mycobacterium tuberculosis; test: Antimycobacterial activity against Mycobacterium tuberculosis H37Rv ATCC 27294 infected in Balb/c mouse assessed as reduction in bacterial load in spleen at 100 mg/kg, po qd administered five days in a week starting 2 weeks post challenge measured after 3 weeks relative to DMSO-treated control; format: functional; in short: as §1
[10] = tested on: Mycobacterium tuberculosis; test: Antimycobacterial activity against Mycobacterium tuberculosis H37Rv ATCC 27294 infected in Balb/c mouse assessed as reduction in bacterial load in lung at 100 mg/kg, po qd administered five days in a week starting 2 weeks post challenge measured after 10 weeks relative to DMSO-treated control; format: functional; in short: as §1
[11] = tested on: Mycobacterium tuberculosis; test: Antimycobacterial activity against Mycobacterium tuberculosis H37Rv ATCC 27294 infected in Balb/c mouse assessed as reduction in bacterial load in lung at 100 mg/kg, po qd administered five days in a week starting 2 weeks post challenge measured after 3 weeks relative to DMSO-treated control; format: functional; in short: as §1
[12] = tested on: Mycobacterium tuberculosis; test: Antimycobacterial activity against Mycobacterium tuberculosis H37Rv ATCC 27294 infected in Balb/c mouse assessed as reduction in bacterial load in spleen at 100 mg/kg, po qd administered five days in a week starting 2 weeks post challenge measured after 6 weeks relative to DMSO-treated control; format: functional; in short: as §1
[13] = tested on: Mycobacterium tuberculosis; test: Antimycobacterial activity against Mycobacterium tuberculosis H37Rv ATCC 27294 infected in Balb/c mouse assessed as reduction in bacterial load in lung at 25 mg/kg, po qd administered five days in a week starting 2 weeks post challenge measured after 3 to 10 weeks relative to untreated control; format: functional, organism-based; set-up: dose 25 mg/kg; in short: as §1
[14] = tested on: Mycobacterium tuberculosis; test: Antimycobacterial activity against Mycobacterium tuberculosis H37Rv ATCC 27294 infected in Balb/c mouse assessed as reduction in bacterial load in spleen at 50 mg/kg, po qd administered five days in a week starting 2 weeks post challenge measured after 10 weeks relative to DMSO-treated control; format: functional; in short: as §1
[15] = tested on: Mycobacterium tuberculosis; test: Antimycobacterial activity against Mycobacterium tuberculosis H37Rv ATCC 27294 infected in Balb/c mouse assessed as reduction in bacterial load in spleen at 50 mg/kg, po qd administered five days in a week starting 2 weeks post challenge measured after 6 weeks relative to DMSO-treated control; format: functional; in short: as §1
[16] = tested on: Mycobacterium tuberculosis; test: Antimycobacterial activity against Mycobacterium tuberculosis H37Rv ATCC 27294 infected in Balb/c mouse assessed as reduction in bacterial load in spleen at 25 mg/kg, po qd administered five days in a week starting 2 weeks post challenge measured after 3 to 6 weeks relative to untreated control; format: functional, organism-based; set-up: dose 25 mg/kg; in short: as §1
[17] = tested on: Mycobacterium tuberculosis; test: Antimycobacterial activity against Mycobacterium tuberculosis H37Rv ATCC 27294 infected in Balb/c mouse assessed as reduction in bacterial load in spleen at 100 mg/kg, po qd administered five days in a week starting 2 weeks post challenge measured after 10 weeks relative to DMSO-treated control; format: functional
[18] = tested on: Mycobacterium tuberculosis; test: Antimycobacterial activity against Mycobacterium tuberculosis H37Rv ATCC 27294 infected in Balb/c mouse assessed as reduction in bacterial load in spleen at 25 mg/kg, po qd administered five days in a week starting 2 weeks post challenge measured after 10 weeks relative to untreated control; format: functional; in short: as §1
[19] = tested on: Mycobacterium tuberculosis; test: Antimycobacterial activity against Mycobacterium tuberculosis H37Rv ATCC 27294 infected in Balb/c mouse assessed as reduction in bacterial load in spleen at 50 mg/kg, po qd administered five days in a week starting 2 weeks post challenge measured after 3 weeks relative to DMSO-treated control; format: functional; in short: as §1
[20] = tested on: Mycobacterium tuberculosis; test: Ratio of isoniazid MIC99 to compound MIC99 for Mycobacterium tuberculosis H37Rv ATCC 27294 after 14 days by microscopy; format: functional
[21] = tested on: Mycobacterium tuberculosis; test: Antimycobacterial activity against Mycobacterium tuberculosis H37Rv ATCC 27294 infected in Balb/c mouse assessed as reduction in bacterial load in lung at 50 mg/kg, po qd administered five days in a week starting 2 weeks post challenge measured after 3 to 10 weeks relative to untreated control; format: functional, organism-based; set-up: dose 50 mg/kg; in short: as §1

Compound	Activity (THP-1) [µM]	MIC99 [1] [µM]	further results
Cc1ccc(OCc2cn(CCCOc3ccc(/C=N/NC(=O)c4ccncc4)cc3)nn2)cc1	> 50	0.78 (≈ 0.367 µg/mL)	–
CCCn1cc(COc2ccc(/C=N/NC(=O)c3ccncc3)cc2)nn1	> 50	0.78 (≈ 0.284 µg/mL)	–
O=C(N/N=C/c1ccc(OCCn2cc(CO)nn2)cc1)c1ccncc1	> 50	0.78 (≈ 0.286 µg/mL)	–
O=C(N/N=C/c1ccc(OCCCn2cc(C3(O)CCCCC3)nn2)cc1)c1ccncc1	> 50	0.78 (≈ 0.35 µg/mL)	–
O=C(N/N=C/c1ccc(OCCn2cc(COc3ccccc3)nn2)cc1)c1ccncc1	> 50	0.39 (≈ 0.173 µg/mL)	–
CCCCn1cc(COc2ccc(/C=N/NC(=O)c3ccncc3)cc2)nn1	> 50	0.39 (≈ 0.148 µg/mL)	–
O=C(N/N=C/c1ccc(OCCn2cc(-c3ccccc3)nn2)cc1)c1ccncc1	> 50	0.39 (≈ 0.161 µg/mL)	–
CCCCc1cn(CCCOc2ccc(/C=N/NC(=O)c3ccncc3)cc2)nn1	> 50	0.39 (≈ 0.159 µg/mL)	–
O=C(N/N=C/c1ccc(OCCCn2cc(COc3ccc(Cl)cc3)nn2)cc1)c1ccncc1	> 50	0.78 (≈ 0.383 µg/mL)	–
O=C(N/N=C/c1ccc(OCCCn2cc(COc3ccccc3)nn2)cc1)c1ccncc1	> 50	0.39 (≈ 0.178 µg/mL)	–
CC(C)n1cc(COc2ccc(/C=N/NC(=O)c3ccncc3)cc2)nn1	> 50	0.78 (≈ 0.284 µg/mL)	–
CCC(=O)OCc1cn(CCCOc2ccc(/C=N/NC(=O)c3ccncc3)cc2)nn1	> 50	0.78 (≈ 0.34 µg/mL)	–
CCCc1cn(CCCOc2ccc(/C=N/NC(=O)c3ccncc3)cc2)nn1	> 50	0.78 (≈ 0.306 µg/mL)	–
O=C(N/N=C/c1ccc(OCCn2cc(-c3ccccn3)nn2)cc1)c1ccncc1	> 50	0.39 (≈ 0.161 µg/mL)	–
O=C(N/N=C/c1ccc(OCCCn2cc(CO)nn2)cc1)c1ccncc1	> 50	0.78 (≈ 0.297 µg/mL)	–
O=C(N/N=C/c1ccc(OCCn2cc(C3(O)CCCCC3)nn2)cc1)c1ccncc1	> 50	0.39 (≈ 0.169 µg/mL)	–
NNC(=O)c1ccncc1 [ISONIAZID]	–	0.39 (≈ 0.0535 µg/mL)	log10cfu [2]: 2.59; log10cfu [3]: 3.38; log10cfu [4]: 3.68; log10cfu [5]: 1.22; log10cfu [6]: 4; log10cfu [7]: 2.66
CO[C@H]1/C=C/O[C@@]2(C)Oc3c(C)c(O)c4c(O)c(c(/C=N/N5CCN(C)CC5)c(O)c4c3C2=O)NC(=O)/C(C)=C\C=C\[C@H](C)[C@H](O)[C@@H](C)[C@@H](O)[C@@H](C)[C@H](OC(C)=O)[C@@H]1C [RIFAMPIN]	–	–	log10cfu [8]: 2.8; log10cfu [9]: 1.76; log10cfu [10]: 6.14; log10cfu [11]: 1.93; log10cfu [12]: 3.31
Cc1ccc(OCc2cn(CCOc3ccc(/C=N/NC(=O)c4ccncc4)cc3)nn2)cc1	> 50	0.39 (≈ 0.178 µg/mL)	–
O=C(N/N=C/c1ccc(OCc2cn(Cc3ccccc3)nn2)cc1)c1ccncc1	> 50	0.78 (≈ 0.322 µg/mL)	–
CCCCCn1cc(COc2ccc(/C=N/NC(=O)c3ccncc3)cc2)nn1	> 50	0.39 (≈ 0.153 µg/mL)	–
CCCCc1cn(CCOc2ccc(/C=N/NC(=O)c3ccncc3)cc2)nn1	> 50	0.78 (≈ 0.306 µg/mL)	–
CCC(=O)OCc1cn(CCOc2ccc(/C=N/NC(=O)c3ccncc3)cc2)nn1	> 50	0.78 (≈ 0.33 µg/mL)	–
O=C(N/N=C/c1ccc(OCCn2cc(COc3ccc(Cl)cc3)nn2)cc1)c1ccncc1	> 50	0.195 (≈ 0.093 µg/mL)	Activity [13]: inactive; log10cfu [14]: 3.31; log10cfu [15]: 2.15; log10cfu [8]: 0.82; log10cfu [9]: 1.46; Activity [16]: inactive; log10cfu [17]: 2.58; log10cfu [10]: 0.91; log10cfu [18]: 1.5; log10cfu [11]: 0.02; log10cfu [12]: 2.58; log10cfu [19]: 1.08; Ratio [20]: 2; Activity [21]: inactive
